Reference: ChEMBL document CHEMBL1157612, “Synthesis and biological activities of 2-amino-1-arylidenamino imidazoles as orally active anticancer agents” (J Med Chem, 2010)
Active and inactive are the calls of the source. No cut-off for these calls is given here.

What was measured:
[1] = tested on: NUGC-3; test: Anticancer activity against human NUGC3 cells after 72 hrs by MTS/PMS assay; type: functional, cell-based; conditions: NUGC-3, 72 h
Method in brief: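 NUGC-3 gastric cancer cells seeded 4500/well, grown 24 h at 37 °C, 5% CO2, then exposed 72 h to a concentration series, duplicate wells per concentration, final DMSO ≤0.3%. Controls were actinomycin D 10 nM and 0.3% DMSO vehicle. Viability read colorimetrically by MTS/PMS. IC50 is the concentration giving 50% growth inhibition, reported as mean of triplicate wells from at least three experiments.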

[2] = tested on: NUGC-3; test: Induction of apoptosis in human NUGC3 cells assessed as DNA fragmentation at 100 nM by ethidium bromide staining-based agarose gel electrophoresis; type: functional, cell-based
[3] = tested on: MKN-45; test: Ex vivo antiproliferative activity against human MKN45 cells xenografted in nude mouse assessed as BrdU incorporation into DNA after 96 hrs by immunostaining; type: functional, cell-based
Method in brief: (§1)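 MKN-45 or SW-480 cells (1 × 10^6) grown subcutaneously in nude mice to ~1 cm3; tumors cut into 1–2 mm pieces and histocultured on gelatin gels in MEM/DMEM with 10% FBS at 37 °C. After 3 days, exposed 96 h to 0.0001–10 μg/mL, then 40 μM BrdU for 48 h. Fixed, paraffin-sectioned, BrdU-immunostained with hematoxylin counterstain. Labeling index = BrdU-positive/total tumor cells; IC50 taken as concentration halving LI.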

[4] = tested on: P388; test: Anticancer activity against mouse P388 cells xenografted in DBA/2J mouse assessed as increase in mouse life span at 2.5 mg/kg, iv administered daily for 4 consecutive days; type: functional
Method in brief: (§2)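 Female DBA/2J mice, 5 weeks old, each inoculated iv with 1 × 10^6 P388 cells (grown in RPMI 1640 with nonessential amino acids, 50 μM 2-mercaptoethanol, 10% FBS). Compound was given iv starting one day after inoculation. Groups of 7–8 mice plus vehicle controls, monitored twice daily. Percentage increase in life span calculated from median survival time, normalised to controls.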

[5] = tested on: P388; test: Anticancer activity against mouse P388 cells xenografted in DBA/2J mouse assessed as increase in mouse life span at 25 mg/kg, po administered daily for 9 consecutive days; type: functional
Method in brief: (§3)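 Female DBA/2J mice, 5 weeks old, each given 1 × 10^6 P388 cells iv. Oral dosing by gavage (0.1 mL) started one day after inoculation. Compound was dissolved in DMSO and diluted in 0.5% carboxymethyl cellulose (final DMSO <0.5%). Groups of 7–8 mice; vehicle-only controls. Survival checked twice daily. Result is percentage increase in median survival time relative to the control group.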

[6] = tested on: NUGC-3; test: Induction of microtubule arrangement aberration in human NUGC3 cells assessed as appearance of tubulin at 1 uM after 16 hrs FITC analysis; type: functional, cell-based
Method in brief: (§4)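 NUGC-3 cells exposed to 1 μM for 16 h, then fixed in 4% formaldehyde 10 min and blocked with BSA. Stained with monoclonal anti-β-tubulin (1:200, 4 °C overnight) followed by FITC anti-mouse IgG (1:300, 1 h), and for DNA with Hoechst 33258 (1 μg/mL in 0.1% Triton X-100, 5 min). Imaged by confocal laser-scanning microscopy. DMSO vehicle control included.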

[7] = Inhibition of bovine brain tubulin polymerization by turbidity assay; design: species or system Bos taurus
[8] = tested on: Mus musculus; test: Toxicity in DBA/2J mouse xenografted with mouse P388 cells assessed as body weight loss at 25 to 200 mg/kg, po administered daily for 9 consecutive days; type: organism-based; design: dose 25-200 mg/kg, route oral; conditions: in vivo
[9] = organism: Bos taurus; test: Displacement of [3H]colchicine from bovine brain tubulin after 1 hr by scintillation counting
[10] = tested on: P388; test: Anticancer activity against mouse P388 cells xenografted in DBA/2J mouse assessed as increase in mouse life span at 100 mg/kg, po administered daily for 9 consecutive days; type: functional; method in brief: as §3
[11] = tested on: Mus musculus; test: Toxicity in DBA/2J mouse xenografted with mouse P388 cells assessed as body weight loss at 2.5 to 7.5 mg/kg, iv administered daily for 4 consecutive days; type: organism-based; design: dose 2.5-7.5 mg/kg, route intravenous; conditions: in vivo
[12] = organism: Bos taurus; test: Displacement of [3H]colchicine from bovine brain tubulin at 25 uM after 1 hr by scintillation counting
[13] = tested on: P388; test: Anticancer activity against mouse P388 cells xenografted in DBA/2J mouse assessed as increase in mouse life span at 200 mg/kg, po administered daily for 9 consecutive days; type: functional; method in brief: as §3
[14] = tested on: MKN-45; test: Ex vivo antiproliferative activity against human MKN45 cells xenografted in nude mouse assessed as drug concentration reducing 50% of BrdU labeling index after 96 hrs by immunostaining; type: functional, cell-based; conditions: MKN-45, 96 h; method in brief: as §1
[15] = tested on: NUGC-3; test: Induction of apoptosis in human NUGC3 cells assessed as DNA fragmentation at 1 uM after 16 hrs by Hoechst 33258 staining-based confocal laser-scanning microscopy; type: functional, cell-based; method in brief: as §4
[16] = tested on: P388; test: Anticancer activity against mouse P388 cells xenografted in DBA/2J mouse assessed as increase in mouse life span at 7.5 mg/kg, iv administered daily for 4 consecutive days; type: functional; method in brief: as §2
[17] = tested on: P388; test: Anticancer activity against mouse P388 cells xenografted in po dosed DBA/2J mouse assessed as increase in mouse life span administered daily for 9 consecutive days; type: functional, organism-based
Method in brief: (§5)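 Female DBA/2J mice, 5 weeks old, inoculated iv with 1 × 10^6 P388 cells each; dosing began one day later, 7–8 mice per group. Compound in DMSO diluted into 0.5% carboxymethyl cellulose (final DMSO <0.5%). Regimens: iv 2.5 or 7.5 (mg/kg)/day for 4 days; po gavage (0.1 mL) 25–200 (mg/kg)/day for 9 days. Vehicle-only controls. Survival checked twice daily; increase in life span computed from median survival time normalized to controls.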

[18] = tested on: P388; test: Anticancer activity against mouse P388 cells xenografted in iv dosed DBA/2J mouse assessed as increase in mouse life span administered daily for 4 consecutive; type: functional, organism-based; method in brief: as §5
[19] = tested on: SW480; test: Ex vivo antiproliferative activity against human SW480 cells xenografted in nude mouse assessed as BrdU incorporation into DNA after 96 hrs by immunostaining; type: functional, cell-based; method in brief: as §1
[20] = tested on: MKN-45; test: Ex vivo antiproliferative activity against human MKN45 cells xenografted in nude mouse assessed as BrdU incorporation into DNA at 10 ug/mL after 96 hrs by immunostaining; type: functional, cell-based; method in brief: as §1
[21] = tested on: MKN-45; test: Ex vivo apoptotic activity in human MKN45 cells xenografted in nude mouse assessed as DNA fragmentation at 10 ug/mL after 96 hrs by immunostaining; type: functional, cell-based
[22] = tested on: SW480; test: Ex vivo antiproliferative activity against human SW480 cells xenografted in nude mouse assessed as BrdU incorporation into DNA at 10 ug/mL after 96 hrs by immunostaining; type: functional, cell-based; method in brief: as §1

Compound `Nc1nc(-c2ccc(-c3ccccc3)cc2)cn1/N=C/c1ccc(Cl)cc1` has an IC50 [1] of over 10000 nM.

For `Nc1nc(-c2ccccc2)cn1/N=C/c1ccccc1Cl`, the IC50 [1] was 3970 nM.

With `Nc1nc(-c2ccccc2)c(-c2ccccc2)n1/N=C/c1ccc(Cl)cc1` the IC50 [1] was over 10000 nM.

`Nc1nc(-c2ccccc2)cn1/N=C/c1ccc(Br)cc1` gave an IC50 [1] of 580 nM.

For `Nc1nc(-c2ccccc2)cn1/N=C/c1ccccc1`, the IC50 [1] was 840 nM.

`Cc1ccsc1/C=N/n1cc(-c2ccccc2)nc1N` showed an IC50 [1] of 910 nM.

In the case of `COc1ccccc1-c1cn(/N=C/c2ccc(Cl)cc2)c(N)n1`, the IC50 [1] is reported as 5200 nM.

Compound `COc1cc2c(c(OC)c1OC)-c1ccc(OC)c(=O)cc1[C@@H](NC(C)=O)CC2` [COLCHICINE] has an IC50 [1] of 10 nM.

In the case of `Nc1nc(-c2ccsc2)cn1/N=C/c1ccc(Cl)cc1`, the IC50 [1] is reported as 50 nM.

For `Nc1nc(-c2ccccc2)cn1/N=C/c1ccc(C(F)(F)F)cc1`, the IC50 [1] was 5770 nM.

In the case of `Nc1nc(-c2ccccc2)cn1/N=C/c1ccnc2ccccc12`, the IC50 [1] is reported as over 10000 nM.

In the case of `Nc1nc(-c2cccnc2)cn1/N=C/c1ccc(F)cc1`, the IC50 [1] is reported as 60 nM.

Work on `Nc1nc(-c2ccccn2)cn1/N=C/c1ccc(Cl)cc1` yielded an IC50 [1] of 310 nM.

`Nc1nc(-c2cccs2)cn1/N=C/c1ccc(Cl)cc1` showed an IC50 [1] of 80 nM.

With `Nc1nc(-c2nccs2)cn1/N=C/c1ccc(Cl)cc1` the IC50 [1] was 510 nM.

Compound `Nc1nc(-c2ccccc2)cn1/N=C/c1ccc(Cl)c(Cl)c1` has an IC50 [1] of 740 nM.

For `Nc1nc(-c2ccc(Cl)s2)cn1/N=C/c1ccc(Cl)cc1`, the IC50 [1] was 3280 nM.

With `Nc1nc(-c2ccccc2)cn1/N=C/c1ccc(Cl)cc1` the Activity [2] was “Active”, the Activity [3] was “Dose-dependent effect” and the Activity [4] was 17%. The Activity [5] was 14%, the Activity [6] was “Active” and the IC50 [7] was 2650 nM. The Activity [8] was “Non-toxic”, the Activity [9] was “Dose-dependent effect” and the Activity [10] was 71%. For the same compound, the Activity [11] was “Non-toxic”, the IC50 [1] was 60 nM and the Activity [12] was “Active”. For the same compound, the Activity [13] was 114%, the IC50 [14] was 13000 nM and the Activity [15] was “Active”. The Activity [16] was 100%, the Activity [17] was “Dose-dependent effect” and the Activity [18] was “Dose-dependent effect”. For the same compound, the Activity [19] was “Dose-dependent effect”.

For `Nc1nc(-c2cccnc2)cn1/N=C/c1ccc(Cl)cc1`, the Activity [2] was “Active”, the IC50 [7] was 270 nM and the Activity [9] was “Dose-dependent effect”. The IC50 [1] was 230 nM and the Activity [12] was “Active”.

In the case of `Nc1nc(-c2ccccc2)cn1/N=C/c1ccc(F)cc1`, the Activity [20] is reported as “Active”, the Activity [21] is reported as “Active” and the Activity [22] is reported as “Active”. For the same compound, the IC50 [1] was 50 nM, the Activity [13] was 110% and the IC50 [14] was 34000 nM.

`Nc1nc(-c2ccccc2)cn1/N=C/c1cccc(Cl)c1Cl` showed an IC50 [1] of 5120 nM.
